CCR6 antagonist = CCR6 receptor antagonists, primary screen, cell-based, CHO-K1, luminescence, beta-arrestin, uHTS. CHO-K1 CCR6 PathHunter beta-arrestin, CCL20-stimulated. inhibition, % at 20 µM. actives 0.49% (n = 340,000). AID 493098, 2011;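 active = compounds whose inhibition of the agonist-driven luminescence signal at 20 µM reaches about 50%, limit read from the data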;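 note: cells stimulated with CCL20 at 14 nM final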
APJ antagonist = antagonists of human apelin receptor APJ, primary screen, CHO-K1 cells, beta-arrestin complementation, luminescence; P35414; inhibition, % at 20 µM; actives 0.32% (n = 330,000); AID 2521, 2010;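 active = inhibition above about 40% at 20 µM, limit read from the data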;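 note: cells challenged with 10 nM apelin-13 agonist together with compound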
APJ ag = agonists of human apelin receptor APJ, primary screen, CHO-K1 cells, PathHunter beta-arrestin, luminescence; P35414; 0% DMSO wells, 100% apelin; activation, % at 20 µM; actives 0.11% (n = 330,000);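 active = activation more than six SD over the plate average, tested at 20 µM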
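Test system: CHO-K1 APJ beta-arrestin complementation cell line. Amount: cell density 1000 per well. Controls: DMSO negative, 10 nM Apelin-13 positive. Signal: luminescent beta-gal fragment complementation, chemiluminescent substrate. Read-out basis: agonist-driven arrestin binding to APJ. Timing: compound stimulation 90 min at 25 °C, detection 60 min.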
CXCR6 inh = CXCR6 receptor inhibitors, primary screen, cell-based, beta-arrestin, luminescence, CHO-K1 PathHunter, 1536-well | actives 0.36% (n = 360,000) | C-X-C chemokine receptor type 6 (Homo sapiens), O00574 | inhibition, % at 20 µM | AID 602244, 2012; in the data active = inhibition above about 34%, passing the limit was not always enough;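 note: antagonist mode with CXCL16 agonist at 10 nM final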
Target sequence (O00574 whole entry, looked up): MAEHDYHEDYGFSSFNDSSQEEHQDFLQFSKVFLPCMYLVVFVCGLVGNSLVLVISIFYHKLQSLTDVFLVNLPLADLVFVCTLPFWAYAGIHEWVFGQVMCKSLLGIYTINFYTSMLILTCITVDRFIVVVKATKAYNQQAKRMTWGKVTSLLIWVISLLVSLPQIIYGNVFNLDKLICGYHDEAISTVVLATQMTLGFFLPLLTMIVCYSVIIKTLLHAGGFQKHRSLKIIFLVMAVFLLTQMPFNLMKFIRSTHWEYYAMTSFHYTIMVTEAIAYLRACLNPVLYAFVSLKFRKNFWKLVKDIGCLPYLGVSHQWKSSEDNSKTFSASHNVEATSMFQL
FXN GAA850 act = FXN promoter activators, primary screen, cell-based, luciferase luminescence, HEK293 lucGAA850; HEK293 lucGAA850 FXN promoter luciferase reporter, 24 h; percent of 10 µM SAHA response; activation, % at 6 µM; actives 0.56% (n = 360,000);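 active = activation above the average of all compounds screened plus 3 SD, cutoff fixed separately per campaign, cut at about 7.5% in these data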
EBI2 antag = EBI2 receptor antagonists, beta-arrestin recruitment, primary screen, cell-based, luminescence, 7a,25-OHC stimulation, uHTS. G-protein coupled receptor 183 (Homo sapiens), P32249. AID 651636, 2012. actives 0.81% (n = 360,000). inhibition, % at 5 µM. 7a,25-OHC stimulated; in the data active = inhibition above about 38%;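 note: enzyme fragment complementation signal reports receptor beta-arrestin coupling in cells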
Target sequence (P32249 whole entry, looked up, the tested form may be a part): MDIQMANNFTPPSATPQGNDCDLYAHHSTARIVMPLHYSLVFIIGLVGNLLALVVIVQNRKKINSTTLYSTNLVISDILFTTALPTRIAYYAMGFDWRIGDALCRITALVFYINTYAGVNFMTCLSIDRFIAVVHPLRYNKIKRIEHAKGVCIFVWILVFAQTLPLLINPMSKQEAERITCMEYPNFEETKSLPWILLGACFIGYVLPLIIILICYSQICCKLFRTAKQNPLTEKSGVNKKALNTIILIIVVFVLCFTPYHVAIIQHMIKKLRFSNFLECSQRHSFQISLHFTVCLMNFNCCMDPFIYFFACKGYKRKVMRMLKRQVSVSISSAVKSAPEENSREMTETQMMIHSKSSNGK
GAA30 FXN cntr = GAA30 FXN promoter activators, confirmation, counter-screen for GAA850 frataxin promoter activator project, cell-based, luminescence, HEK293, lucGAA30, triplicate | AID 588350, 2011 | shares compounds with FXN GAA850 act | HEK293 lucGAA30 FXN promoter luciferase, 24 h; DMSO = 0%, 5 µM ipriflavone = 100% | activation, % at 6 µM | actives 66% (n = 1,900);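 active = mean activation above the mean of solvent-only control wells plus 3 SD, cut at about 22% in these data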;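 note: counterscreen of GAA850 promoter hits where activity marks nonselective or luminescence artifacts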
GAA850 confirm = FXN GAA850 promoter activators in reporter cells, confirmation, cell-based, luminescence, HEK293 lucGAA850, triplicate; AID 588351, 2011; HEK293 lucGAA850 FXN promoter luciferase reporter, 24 h; 100% = activation by SAHA; activation, % at 6 µM; shares compounds with FXN GAA850 act; actives 86% (n = 1,900);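 active = mean activation above a set limit taken from the primary screen, cut at about 8% in these data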
Hits are given with their value. The list is not random: actives were taken first. Their share in the collection is about 2%.

Results for O=C(c1cc(-c2ccc3c(c2)OCO3)on1)N1CCN(c2ccccc2)CC1 ?
CCR6 antagonist: inactive; APJ antagonist: inactive; APJ ag: inactive; CXCR6 inh: inactive; FXN GAA850 act: inactive; EBI2 antag: inactive

What do the screens show for `COc1cc2c(c(Br)c1N)-c1cc(Br)c(N)cc1C2=O`?
CXCR6 inh: inactive; FXN GAA850 act: 11; EBI2 antag: inactive; GAA30 FXN cntr: 91; GAA850 confirm: 46

What do the screens show for `Cc1nn2cc(-c3ncc(C(F)(F)F)cc3Cl)cnc2c1Br`?
CCR6 antagonist: inactive; APJ antagonist: inactive; APJ ag: inactive; CXCR6 inh: inactive; FXN GAA850 act: 10.0; EBI2 antag: inactive; GAA30 FXN cntr: 54; GAA850 confirm: 20

Results for CCc1ccc(C(=O)NNc2ccc(F)cc2)cc1 ?
CCR6 antagonist: inactive; APJ antagonist: inactive; APJ ag: inactive; CXCR6 inh: inactive; FXN GAA850 act: inactive; EBI2 antag: inactive

What do the screens show for `O=c1nc(N/N=C/c2c[nH]c3ccccc23)cn[nH]1`?
CCR6 antagonist: inactive; APJ antagonist: inactive; APJ ag: inactive; CXCR6 inh: inactive; FXN GAA850 act: 7.8; EBI2 antag: inactive; GAA30 FXN cntr: 103; GAA850 confirm: 24

What do the screens show for `O=C(Cn1cc(C(F)(F)F)ccc1=O)NC1CCCC1`?
CCR6 antagonist: inactive; APJ antagonist: inactive; APJ ag: inactive; CXCR6 inh: inactive; FXN GAA850 act: inactive; EBI2 antag: inactive

How did COCCn1c(SCC(=O)Nc2ccccc2OC)nc2c([nH]c3ccccc32)c1=O do in these assays?
CCR6 antagonist: inactive; APJ antagonist: inactive; APJ ag: inactive; CXCR6 inh: inactive; FXN GAA850 act: 8.0; EBI2 antag: inactive; GAA30 FXN cntr: inactive; GAA850 confirm: 7.9

Results for CC[C@@]1(C(=O)OC)N[C@H](CN(C)C(=O)Nc2ccc(F)cc2)[C@@H]2C(=O)N(Cc3ccccc3)C(=O)[C@@H]21 ?
CCR6 antagonist: inactive; APJ antagonist: inactive; APJ ag: inactive; CXCR6 inh: inactive; FXN GAA850 act: 9.6; EBI2 antag: inactive; GAA30 FXN cntr: 38; GAA850 confirm: 18

How did COc1cccc(NC(=O)c2ccc3nc(C)sc3c2)c1 do in these assays?
CCR6 antagonist: inactive; APJ antagonist: inactive; APJ ag: inactive; CXCR6 inh: inactive; FXN GAA850 act: 7.6; EBI2 antag: inactive; GAA30 FXN cntr: 120; GAA850 confirm: 40

How did Cc1[nH]c2ccccc2c1C(=O)/C=C/c1ccccc1Cl do in these assays?
CCR6 antagonist: inactive; APJ antagonist: inactive; APJ ag: inactive; CXCR6 inh: inactive; FXN GAA850 act: 7.7; EBI2 antag: inactive; GAA30 FXN cntr: 117; GAA850 confirm: 44

Results for CC(=NNC(=O)c1ccncc1)c1cccc(Br)c1 ?
CCR6 antagonist: inactive; CXCR6 inh: inactive; FXN GAA850 act: inactive; EBI2 antag: inactive

What do the screens show for `COc1ccccc1NC(=O)c1ccc2nc(C)sc2c1`?
CCR6 antagonist: inactive; APJ antagonist: inactive; APJ ag: inactive; CXCR6 inh: inactive; FXN GAA850 act: inactive; EBI2 antag: inactive

Results for COCCNc1nc(-c2cc(F)ccc2C)c2sc(-c3ccccc3)cc2n1 ?
CXCR6 inh: inactive; FXN GAA850 act: inactive; EBI2 antag: inactive

How did O=C1C(=Cc2ccccn2)CCc2ccccc21 do in these assays?
CXCR6 inh: inactive; FXN GAA850 act: 7.8; EBI2 antag: inactive; GAA30 FXN cntr: 103; GAA850 confirm: 31

Results for CCc1nc2ccc(C(=O)NCc3ccc4c(c3)OCO4)cn2c1N(CC)Cc1cccc(Br)c1 ?
CXCR6 inh: inactive; FXN GAA850 act: inactive; EBI2 antag: inactive

How did CCn1c2ccc(C)cc2c2nc3cc(C(=O)O)ccc3nc21 do in these assays?
CCR6 antagonist: inactive; CXCR6 inh: inactive; FXN GAA850 act: 8.0; EBI2 antag: inactive; GAA30 FXN cntr: 147; GAA850 confirm: 47

Results for CCn1c2ccccc2c2cc(NC(=O)CSc3nnc(-c4cccc(OC)c4)n3N)ccc21 ?
CCR6 antagonist: inactive; APJ antagonist: inactive; APJ ag: inactive; CXCR6 inh: inactive; FXN GAA850 act: 8.4; EBI2 antag: inactive; GAA30 FXN cntr: inactive; GAA850 confirm: 9.0

Results for CCOC(=O)c1nc(S(C)(=O)=O)ncc1Cl ?
CCR6 antagonist: inactive; APJ antagonist: inactive; APJ ag: inactive; CXCR6 inh: inactive; FXN GAA850 act: 41; EBI2 antag: inactive; GAA30 FXN cntr: 63; GAA850 confirm: 73

What do the screens show for `NC(=O)CC1C(=O)N(c2ccccc2)C(=S)N1NC(=O)c1ccccc1` (centres undefined)?
CCR6 antagonist: inactive; APJ antagonist: inactive; APJ ag: inactive; CXCR6 inh: inactive; FXN GAA850 act: 8.9; EBI2 antag: inactive; GAA30 FXN cntr: 77; GAA850 confirm: 20

Results for O=C(NC12CC3CC(CC(C3)C1)C2)N(Cc1ccccc1)Cc1ccncc1 ?
CCR6 antagonist: inactive; APJ antagonist: inactive; APJ ag: inactive; CXCR6 inh: inactive; FXN GAA850 act: 10; EBI2 antag: inactive; GAA30 FXN cntr: inactive; GAA850 confirm: 13

What do the screens show for `COc1ccc(NC(=O)COC(=O)CCc2nc3ccccc3c(=O)[nH]2)cc1Cl`?
CCR6 antagonist: inactive; APJ antagonist: inactive; APJ ag: inactive; CXCR6 inh: inactive; FXN GAA850 act: inactive; EBI2 antag: inactive

How did CCN(Cc1ccccc1)c1ccccc1 do in these assays?
CCR6 antagonist: inactive; CXCR6 inh: inactive; FXN GAA850 act: inactive; EBI2 antag: inactive

What do the screens show for `CCOc1ccc(N2CC(C(=O)Nc3nnc(CC)s3)CC2=O)cc1` (centres undefined)?
CCR6 antagonist: inactive; APJ antagonist: inactive; APJ ag: inactive; CXCR6 inh: inactive; FXN GAA850 act: inactive; EBI2 antag: inactive
